VIM-2 inhibitor = blocks Pseudomonas aeruginosa VIM-2 metallo-beta-lactamase; purified VIM-2, nitrocefin hydrolysis, epi-absorbance fluorescence; inhibition, % at 5.6 µM; actives 0.89% (n = 290,000);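 active = inhibition above the mean of all tested compounds plus 3 SD, cutoff set per screening run, cut at about 7.5% in these data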;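 note: red hydrolysis product quenches plate fluorescence so inhibitors raise well fluorescence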
697 NFkB inh = inhibitors of the PMA/ionomycin-induced NF-kB reporter in 697 B cells; inhibition, % at 4 µM; actives 0.33% (n = 330,000); 697 B-cell NF-kB luciferase reporter, 16 h; AID 435022; in the data active = inhibition above about 35%
Mdm2-MdmX inh = inhibitors of human Mdm2/MdmX interaction | inhibition, % at 8 µM | O15151+Q00987 | SaOS-2 split-luciferase Mdm2/MdmX complementation, luminescence | actives 3% (n = 330,000);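 active = inhibition of at least 50% at 8 µM in the primary screen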
Target sequence (O15151 whole entry, looked up): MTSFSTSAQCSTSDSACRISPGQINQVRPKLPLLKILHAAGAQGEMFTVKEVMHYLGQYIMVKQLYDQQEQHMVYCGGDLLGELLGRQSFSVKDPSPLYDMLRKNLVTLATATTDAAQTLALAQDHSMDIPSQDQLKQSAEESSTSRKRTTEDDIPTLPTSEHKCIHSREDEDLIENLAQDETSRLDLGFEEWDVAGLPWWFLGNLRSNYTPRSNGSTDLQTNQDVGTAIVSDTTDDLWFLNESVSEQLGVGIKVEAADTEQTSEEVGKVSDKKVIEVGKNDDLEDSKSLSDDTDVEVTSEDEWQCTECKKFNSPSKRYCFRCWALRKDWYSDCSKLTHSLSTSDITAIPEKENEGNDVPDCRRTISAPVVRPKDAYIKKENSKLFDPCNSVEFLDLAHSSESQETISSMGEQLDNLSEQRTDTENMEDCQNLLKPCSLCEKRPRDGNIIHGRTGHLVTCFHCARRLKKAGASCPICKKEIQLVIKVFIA
Target sequence (Q00987 whole entry, looked up): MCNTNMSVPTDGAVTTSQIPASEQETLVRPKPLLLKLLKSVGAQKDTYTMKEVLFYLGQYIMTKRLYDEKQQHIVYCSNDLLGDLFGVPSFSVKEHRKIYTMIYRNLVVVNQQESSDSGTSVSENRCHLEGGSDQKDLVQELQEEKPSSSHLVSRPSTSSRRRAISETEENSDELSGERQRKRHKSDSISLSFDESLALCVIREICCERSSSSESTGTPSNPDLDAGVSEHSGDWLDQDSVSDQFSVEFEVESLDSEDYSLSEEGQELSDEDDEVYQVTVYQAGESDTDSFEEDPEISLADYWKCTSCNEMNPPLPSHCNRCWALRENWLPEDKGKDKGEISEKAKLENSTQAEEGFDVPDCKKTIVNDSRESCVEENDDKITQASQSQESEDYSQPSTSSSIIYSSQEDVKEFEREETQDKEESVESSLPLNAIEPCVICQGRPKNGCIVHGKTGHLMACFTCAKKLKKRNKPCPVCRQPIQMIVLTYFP
IMP-1 inh = inhibitors of Pseudomonas aeruginosa IMP-1 metallo-beta-lactamase; purified IMP-1, nitrocefin hydrolysis, epi-absorbance fluorescence; inhibition, % at 5.6 µM; actives 0.45% (n = 290,000);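 active = inhibition above the mean plus 3 SD of all compounds in the same screening run, cut at about 4.5% in these data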
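Test system: recombinant IMP-1 enzyme, purified / Medium: HEPES buffer pH 7.1 with ZnSO4 and Brij 35 / Doses: single dose, 5.6 µM / Times: 25 °C, 15 min preincubation, 25 min reaction / Detection: Epi-absorbance via hydrolysed-nitrocefin quenching of white-plate fluorescence, 480/530 nm, EDTA stop / Evaluation: percent inhibition from optical density relative to buffer-blank wells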
Jurkat NFkB inh = inhibitors of the PMA/ionomycin-induced NF-kB reporter in Jurkat cells. actives 0.53% (n = 330,000). PMA/ionomycin-induced NF-kB luciferase reporter, luminescence. inhibition, % at 4 µM; in the data active = inhibition above about 50%
aSyn UTR inh = 5' untranslated region of α-synuclein, MLPCN primary screen; inhibition, % (tested at 7.5 µM); actives 0.82% (n = 300,000); alpha-synuclein 5'UTR reporter, inhibitor activity; in the data active = inhibition above about 60%;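 note: H4 neuroglioblastoma cells stably carrying SNCA 5'UTR luciferase fusion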
Mdm2 MdmX conf = human Mdm2/MdmX binding inhibition, confirmed. shares compounds with Mdm2-MdmX inh. luminescent assay. inhibition, % at 8 µM. actives 55% (n = 10,000). AID 489028; in the data active = inhibition above about 40%
FLuc counter = full-length luciferase inhibition in Mdm2/MdmX counter-screen; shares compounds with Mdm2-MdmX inh; SaOS-2 full-length luciferase counterscreen, luminescence; inhibition, % at 8 µM; actives 77% (n = 6,200); AID 504607;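 active = mean inhibition at 8 µM reaching about 37%, which flags the compound as non-specific, limit read from the data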;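 note: p53-null SaOS-2 cells with luciferase driven by a doxycycline-inducible promoter; compound on cells about two nights before reading with doxycycline added after day one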
Of the large screens only hits and unclear results are named; the others gave an inactive call (follow-up assays come after a bar, where shown). Rows were chosen to be rich in hits. Some 4.7% of all compounds tested hit in one or more screens of this group.

COc1ccc(-c2cc(-c3ccc(O)cc3)nc(N)c2C#N)cc1	Mdm2-MdmX inh 62 | Mdm2 MdmX conf inactive
O=C(Nc1ccc(F)c(Cl)c1)Nc1csc2ccccc12	Mdm2-MdmX inh 94 | Mdm2 MdmX conf 58 | FLuc counter inactive
CCOc1cc(/C=C2\CN(CC)C/C(=C\c3ccc(O)c(OCC)c3)C2=O)ccc1O	Mdm2-MdmX inh 96, aSyn UTR inh 102 | Mdm2 MdmX conf 97 | FLuc counter 57
CNC(=S)NNC(=O)c1sccc1OCc1ccc(Cl)cc1Cl	none
N/C(=N\OC(=O)c1cccc(Cn2cc(C(F)(F)F)ccc2=O)c1)c1ccc(Cl)cc1	Mdm2-MdmX inh 76 | Mdm2 MdmX conf 47 | FLuc counter 83
COc1ccc2nc(Nc3nc(CSc4nc5ccccc5[nH]4)cc(=O)[nH]3)nc(C)c2c1	Mdm2-MdmX inh 65, aSyn UTR inh 103 | Mdm2 MdmX conf 52 | FLuc counter 46
COc1cc(Cl)ccc1OCc1cc(C(=O)NC(C)Cc2cccnc2)no1 (configuration not stated)	none
COc1ccc(NC(=O)C2(c3ccc(NC(=O)c4ccc(OC)c(OC)c4)cc3)CCCC2)cc1	Mdm2-MdmX inh 54.9 | Mdm2 MdmX conf inactive
CNc1nc(SCC(=O)Nc2ccccc2)nc(N2CCOCC2)n1	none
Cc1cccc(Cc2nnc(CCC(=O)NCc3cn4ccccc4n3)o2)c1	none
CCc1c(C)sc(NC(=O)CSc2nc3c(c(C(F)(F)F)n2)CCc2ccccc2-3)c1C#N	Mdm2-MdmX inh 75 | Mdm2 MdmX conf inactive
N#Cc1ccc(C(=O)NNC(=O)c2ccncc2)cc1	none
CCOC(=O)c1c(N)sc2c1CCC(CC)C2 (configuration not stated)	none
CN(C)S(=O)(=O)c1ccc(N2CCCC2)c(C(=O)Nc2nc(-c3cc(F)ccc3F)cs2)c1	Mdm2-MdmX inh 54.8 | Mdm2 MdmX conf 47.3 | FLuc counter 47.5
CCN1CCN(Cc2ccc(NC(=O)c3ccc(C)c(NC(=O)c4cc(-c5ccc(Br)cc5)n[nH]4)c3)cc2C(F)(F)F)CC1	Mdm2-MdmX inh 99 (no result: VIM-2 inhibitor, IMP-1 inh) | Mdm2 MdmX conf inactive | FLuc counter 41
Cc1nn(-c2ccccc2)c2c1C(c1ccc(O)c(O)c1)N1C(=N2)C(Nc2ccccc2)=Nc2ccccc21 (configuration not stated)	Mdm2-MdmX inh 83 | Mdm2 MdmX conf 45 | FLuc counter 40
CC[C@]12c3[nH]c4ccc(Cl)cc4c3CCN1C(=O)[C@@H](CC(=O)NCCc1ccccn1)C[C@@H]2C(=O)N1CCN(C(=O)c2ccco2)CC1	none (no result: VIM-2 inhibitor, IMP-1 inh, Jurkat NFkB inh, aSyn UTR inh)
Cc1cccc(C(=O)O/N=C(\N)Cc2ccc([N+](=O)[O-])cc2)c1	Mdm2-MdmX inh 89 | Mdm2 MdmX conf 56 | FLuc counter 54
O=S(=O)(c1ccc2[nH]ccc2c1)N1CCCCCC1	none
Cc1ccc(-n2nnnc2SCC(=O)Nc2ncc(Cc3ccccc3Cl)s2)cc1	Mdm2-MdmX inh 59 | Mdm2 MdmX conf inactive
Cc1ccc(C(=O)Nc2cccc(C(F)(F)F)c2)cc1NC(=O)c1nccn1C	none (no result: VIM-2 inhibitor, IMP-1 inh)
COc1ccc(OC)c(Nc2nc(-c3cccc([N+](=O)[O-])c3)nc3ccccc23)c1	Mdm2-MdmX inh 60 | Mdm2 MdmX conf inactive
O=C(CN1C(=O)S/C(=C\c2cccc(Cl)c2)C1=O)NC1C=CS(=O)(=O)C1 (configuration not stated)	Mdm2-MdmX inh 57 | Mdm2 MdmX conf inactive
Cc1cccc(NS(=O)(=O)c2cc(C(=O)OCC(=O)Nc3cc(C)on3)ccc2C)c1	none
COc1ccc(CNCCC(c2ccccc2)c2ccc(OC(C)C)cc2)cc1OC (configuration not stated)	Mdm2-MdmX inh 75 | Mdm2 MdmX conf inactive
O=C(O)CSc1nc2sc3c(c2c(=O)n1-c1ccccc1)CCC3	none
CC(C)(C)c1nn(-c2ccccc2)c2[nH]c(=O)c(CNCc3ccc4c(c3)OCO4)cc12	Mdm2-MdmX inh 92 | Mdm2 MdmX conf 80 | FLuc counter 64
COc1ccc(S(=O)(=O)Nc2ccc(NC(C)=O)cc2)cc1	none
CCOc1ccc(NC(=O)NCCCCc2ccccc2)cc1	Mdm2-MdmX inh 50 | Mdm2 MdmX conf inactive
COC(=O)C1=C(C)NC(C)=C(C(=O)OC)C1c1ccc2ccccc2n1	none
O=C(c1cc2ccccc2oc1=O)N1CCN(c2ncccn2)CC1	none
COc1ccc(CN(C)C(=O)CNC(=O)CNC(=O)c2ccc(Cl)cc2Cl)cc1F	none
COc1ccc(CNC(=O)C[C@H]2C[C@H](C(=O)N3CCOCC3)[C@@]3(CCC4CCCC4)c4[nH]c5cc(-c6ccco6)ccc5c4CCN3C2=O)cc1OC	Mdm2-MdmX inh 53 (no result: VIM-2 inhibitor, IMP-1 inh, Jurkat NFkB inh, aSyn UTR inh) | Mdm2 MdmX conf inactive
CC1CCN(c2ccc(-c3cccc(NC(=O)C(F)(F)F)c3)nn2)CC1	Mdm2-MdmX inh 73, aSyn UTR inh 103 | Mdm2 MdmX conf 69 | FLuc counter 36
O=C(c1ccc2c(Cl)c3c(nc2c1)CCCC3)N1CCC(N2CCCCC2)CC1	Mdm2-MdmX inh 58 | Mdm2 MdmX conf inactive
Cc1cccc(N2CC(C(=O)Nc3nnc(SCC(=O)N4CCOCC4)s3)CC2=O)c1 (configuration not stated)	none
CCCCNC(=O)CN(Cc1ccco1)S(=O)(=O)c1ccc(C(C)=O)cc1	none (no result: VIM-2 inhibitor, IMP-1 inh, aSyn UTR inh)
CCN(C(=O)c1cn(C)c(=O)c2ccccc12)c1ccccc1F	none
Cc1cc2nc3c(=O)[nH]c(=S)[nH]c3nc2cc1NC(=O)C(F)(F)F	none
Cn1nc(CC(=O)Nc2ncc(Br)s2)c2ccccc2c1=O	Mdm2-MdmX inh 59.1 | Mdm2 MdmX conf inactive
COc1ccc2[nH]c3c(c2c1)CCN1C(=O)C(CC(=O)NC(C)(C)C)C[C@H](C(=O)N2CCCCC2)[C@@]31CCc1ccccc1 (some centres not stated)	none (no result: VIM-2 inhibitor, IMP-1 inh, Jurkat NFkB inh, aSyn UTR inh)
CCC(C(=O)O/N=C(\N)c1ccc(C)cc1)c1ccccc1 (configuration not stated)	Mdm2-MdmX inh 50.5 | Mdm2 MdmX conf inactive
C=CCC[C@H](Cc1ccc(F)cc1)C(=O)OC[C@H](Cc1c[nH]c2ccccc12)NC(=O)[C@@H](CC=C)CC(=O)N[C@H](CO)Cc1ccccc1	Mdm2-MdmX inh 85 (no result: VIM-2 inhibitor, IMP-1 inh, aSyn UTR inh) | Mdm2 MdmX conf inactive
O=c1cc(N2CCc3ccccc32)[nH]c(=O)n1-c1ccc(Cl)cc1	none
O=C(O)c1ccc(-c2nc(-c3ccccc3)c(-c3cccs3)[nH]2)cc1	none
CCc1nonc1NC(=O)c1oc2ccc(F)cc2c1C	none
Oc1cccc(NC(=S)N=Nc2c(O)[nH]c3ccc(Br)cc23)c1	Mdm2-MdmX inh 56.3 | Mdm2 MdmX conf 46.4 | FLuc counter 57.2

Compound activity deposited in PubChem by several laboratories.
